Assay [1] has as its system Candida tropicalis. Kind of assay: microbe, parasite or virus in culture. Type of assay: functional. As to conditions: 3890, time 48 hrs.
Assay [2] relates to Candida albicans. The experiment in a line: Antifungal activity against fluconazole-sensitive Candida albicans SC5314 assessed as inhibition of fungal growth. The class given is functional.
In assay [3] the test system is Candida tropicalis. Kind of assay: Antifungal activity against fluconazole-resistant Candida tropicalis 5008 assessed as inhibition of cell proliferation at 8 ug/ml measured for 48 hrs by time growth curve assay. As to conditions: dose 8.0 µg/ml. Type of assay: functional, organism-based. In short, it runs like this: (§1)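 Exponential-phase cells from YEPD resuspended in 3 mL fresh RPMI 1640 at 1 × 10⁵ cells/mL (C. tropicalis 5008) or 1 × 10⁶ cells/mL (C. neoformans H99). Compound at several concentrations; cultures shaken at 240 rpm, 30 °C. Growth read as OD₆₃₀ at 0, 6, 12, 24, 36 and 48 h. Done in triplicate.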

For assay [4], the system named is Cryptococcus neoformans. Kind of assay: Antifungal activity against fluconazole-sensitive Cryptococcus neoformans H99 assessed as inhibition of cell proliferation at 2 to 8 ug/ml measured for 48 hrs by time growth curve assay. Type of assay: functional, organism-based. The note with it: dose 2-8 µg/ml. In outline:
as §1

Assay [5] relates to Candida tropicalis. Kind of assay: Inhibition of biofilm formation in Candida tropicalis 5008 at 64 ug/ml incubated for 24 hrs by XTT reduction assay. The class given is functional. In short, it runs like this: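 C. tropicalis 5008 or C. neoformans H99 from exponential YEPD culture diluted in RPMI 1640 to 1 × 10⁶ CFU/mL. Adhesion at 37 °C for 1.5 h. Results given as percent inhibition versus untreated wells. Three independent experiments, mean ± SD, t-test.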

In assay [6] the test system is Cryptococcus neoformans. Kind of assay: Inhibition of capsule formation in Cryptococcus neoformans H99 assessed as reduction in capsule size at 40 to 50 ug/ml incubated for 24 hrs by laser scanning confocal microscopic analysis. Type of assay: functional. As to conditions: dose 40-50 µg/ml. In short, it runs like this:
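Exponential C. neoformans H99 resuspended in PBS at 1 × 10⁷ cells/mL. Cells cultured in DMEM with FBS and compound at 37 °C under 10% CO₂ for 24 h, with an untreated control. Stained with India ink and imaged by laser scanning confocal microscopy at 63×, 10 random fields. Whole-cell and cell-body diameters measured to derive capsule size.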

In assay [7] the test system is Candida tropicalis. The experiment in a line: Inhibition of CYP51 in Candida tropicalis 5008 assessed as unknown sterol level at 4 ug/ml by GC-MS analysis (reference value: 6.48%). The note with it: dose 4.0 µg/ml. Set-up: scale not given: the % may be the effect or the level left.
Assay [8] concerns Candida tropicalis. The experiment in a line: Inhibition of CYP51 in Candida tropicalis 5008 assessed as obtusifoliol level at 4 ug/ml by GC-MS analysis. On the set-up: scale not given: the % may be the effect or the level left. As to conditions: dose 4.0 µg/ml.
The test system of assay [9] is Candida tropicalis. Kind of assay: Downregulation of MDR1 mRNA expression in Candida tropicalis 5008 at 4 ug/ml measured after 24 hrs by qRT-PCR analysis. The note with it: dose 4.0 µg/ml. The class given is functional. In outline:
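Exponential-phase C. tropicalis 5008 inoculated into 10 mL YPD with compound at several concentrations, DMSO as blank control. Incubated 35 °C for 24 h. Total RNA isolated on columns and reverse-transcribed. Real-time RT-PCR with ACT1 as internal control. Mean of 3 independent assays ± SD.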
A general note: Quantitative PCR measures a nucleic acid by following its amplification.

Assay [10] relates to Cryptococcus neoformans. The experiment in a line: Downregulation of RPD3 mRNA expression in Cryptococcus neoformans H99 at 2 ug/ml measured after 24 hrs by qRT-PCR analysis. Type of assay: functional. As to conditions: dose 2.0 µg/ml. In short, it runs like this:
(§2)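 Exponentially growing C. neoformans H99 inoculated into 50 mL YPD with compound and incubated 35 °C for 24 h. Cells ground in liquid nitrogen before total RNA isolation, then reverse transcription and real-time RT-qPCR. Means ± SD of three independent assays.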

For assay [11], the system named is Cryptococcus neoformans. Kind of assay: Downregulation of HOS1 mRNA expression in Cryptococcus neoformans H99 at 2 ug/ml measured after 24 hrs by qRT-PCR analysis. The note with it: dose 2.0 µg/ml. Type of assay: functional. In outline: as §2
Assay [12] deals with Cryptococcus neoformans. Kind of assay: Downregulation of CLR62 mRNA expression in Cryptococcus neoformans H99 at 2 ug/ml measured after 24 hrs by qRT-PCR analysis. Type of assay: functional. As to conditions: dose 2.0 µg/ml. In outline:
as §2

For assay [13], the system named is Candida tropicalis. Kind of assay: Antifungal activity against Candida tropicalis 5008 infected in ICR mouse model assessed as reduction in fungal burden in kidney at 20 mg/kg, po administered once a day for 5 days. The class given is functional. As to conditions: time 5 day. In short, it runs like this: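 ICR mice given cyclophosphamide 100 mg/kg ip 24 h before infection, then infected iv with 1 × 10⁵ CFU C. tropicalis 5008 on day 0. Treatment started 24 h post infection: oral dosing once daily for 5 consecutive days, with saline and fluconazole control groups. Mice euthanized day 6. Kidney homogenates plated on SDA at 35 °C for 48 h and colonies counted for fungal burden. ANOVA between groups.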

The subject of assay [14] is Cryptococcus neoformans. Kind of assay: Downregulation of CAP64 gene expression in Cryptococcus neoformans H99 at 2 ug/ml measured after 24 hrs by qRT-PCR analysis. The note with it: dose 2.0 µg/ml. Type of assay: functional. In outline: as §2

The structures appear in SMILES notation. Values after ≈ are worked out from the molar mass of the structure shown. Active and inactive are the calls of the source. The rule behind the calls is not given here.

Usually inhibition stands for the percentage by which the read-out fell short of the control. Consider `O=C(CCCCCCCOc1ccc(CN2CCN(CC(O)(Cn3cncn3)c3ccc(F)cc3F)CC2)cc1)NO` (centres undefined), for which the MIC80 in assay [1] worked out at 0.5 µg/mL (≈ 0.852 µM); in assay [2], 8 µg/mL (≈ 13.6 µM). The result in assay [3] and in assay [4] was Active. The compound also showed an inhibition at 64 µg/mL in assay [5] of 100%. For the same compound, the inhibition result in assay [6], in [9], in [10], in [11] and in [12] was “Active” in each case. For the same compound, the Activity in [7] came out at 1.31%; in assay [8], 16%. Further, the “log(activity)” value in assay [13] is listed as 0.7. Moreover, the inhibition entry in assay [14] is “inactive”.

(Values after ChEMBL document CHEMBL4842325, “Lanosterol 14α-demethylase (CYP51)/histone deacetylase (HDAC) dual inhibitors for treatment of Candida tropicalis and Cryptococcus neoformans infections” (Eur J Med Chem, 2021).)
